Data: ChEMBL document CHEMBL1800056, “Discovery of 2-(6-{[(6-fluoroquinolin-2-yl)methyl]amino}bicyclo[3.1.0]hex-3-yl)-N-hydroxypyrimidine-5-carboxamide (CHR-3996), a class I selective orally active histone deacetylase inhibitor” (J Med Chem, 2010)
Active and inactive are the calls of the source. The rule behind the calls is not given here.

How the values were obtained:
[1] = tested on: LoVo; assay: Ratio of GI50 for SAHA to compound for human LoVo cells after 72 hrs by WST-1 assay; assay type: functional
In short: (§1)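 Cells seeded at (1-5) × 10³/well in serum-containing medium and grown 24 h at 37 °C, 5% CO₂. They were then exposed for 72 h to HDAC inhibitor (0.6-10000 nM), with SAHA run alongside in the same panel. WST-1 was added for the final 4 h and read at 450 nm (650 nm reference). GI50 taken as 50% inhibition of the vehicle response, n = 6.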

[2] = Half life in dog at 10 mg/kg, po; assay type: ADME, organism-based, Canis lupus familiaris; parameters: dose 10 mg/kg, route oral; conditions: in vivo
In short: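 Dog single dose: iv 1 mg/kg in 5% DMSO-HPβC (11.25% w/v); po 10 mg/kg in 5% DMSO-saline. AUC0-t in ng h/mL, clearance in (mL/min)/kg, t1/2 in h, F in %.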

[3] = Ratio of GI50 for SAHA to compound for human […] cells after 72 hrs by WST-1 assay; assay type: functional; in short: as §1
[4] = tested on: Mus musculus; assay: In-vivo inhibition of HDAC6 in human HCT116 cells xenografted CrTac:NCr-Fox1 nude mouse assessed as alpha-tubulin acetylation at 50 mg/kg, po administered daily for 16 days by Western blot analysis relative to control; assay type: functional, organism-based; parameters: dose 50 mg/kg; conditions: HCT-116
In short: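 Female CrTac:NCr-Fox1(nu) mice, 6-8 weeks old, bearing bilateral sc HCT116 tumors (2 million cells). Daily oral 50 mg/kg in 10% DMSO-saline from day 6 (tumors ~5 mm) to day 16; vehicle controls. Tumor lysates taken 0.5, 1.0 and 4 h after the last dose. Western blot for acetylated histone H3 or α-tubulin, normalized to GAPDH.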

Compound | RatioGI50 [1] | half-life [2] | RatioGI50 [3] | inhibition [4]
O=C(NO)c1cnc(N2C[C@@H]3[C@H](C2)[C@H]3NCc2ccc3cc(F)ccc3n2)nc1 [NANATINOSTAT] | 12.1 | 54 min | 19 | –
O=C(NO)c1cnc(N2C[C@@H]3[C@H](C2)[C@H]3NCc2ccc(Cl)cc2)nc1 | – | – | – | inactive
